From ChEMBL document CHEMBL5331128, “Alicyclic Ring Size Variation of 4-Phenyl-2-naphthoic Acid Derivatives as P2Y14 Receptor Antagonists” (J Med Chem, 2023)
Values after ≈ are worked out from the molar mass of the structure shown. Active and inactive are the calls of the source.

Legend:
[1] = Cmax in Wistar rat plasma at 1 mg/kg, ip and measured upto 24 hrs; type: ADME, organism-based; design: time < 24 hrs, dose 1 mg/kg, route ip
[2] = Cmax in Wistar rat plasma at 3 mg/kg, ip and measured upto 24 hrs; type: ADME, organism-based; design: dose 3 mg/kg, time < 24 hrs, route ip
[3] = Microsomal stability in human liver microsomes assessed as half life; type: ADME, Microsome
[4] = Protein binding in mouse plasma assessed as bound fraction; type: ADME, cell-free
[5] = Acute toxicity in Wistar rat assessed as mortality at 0.5 mg/kg, iv and measured upto 24 hrs; type: organism-based; details: in vivo
Procedure, shortened: (§1)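 Male Wistar rats; single dose at 1, 3 or 10 mg/kg i.p., or 0.5 mg/kg i.v. Animals were watched for mortality and morbidity over the experimental period, in the course of a plasma pharmacokinetic study.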

[6] = target: 5-hydroxytryptamine receptor 1B (Homo sapiens, UniProt P28222); test: Displacement of [3H]-5-CT from human 5-HT1B receptor assessed as inhibition constant by radioligand displacement assay
Sequence of 5-hydroxytryptamine receptor 1B (P28222 whole entry, the tested form may be a part): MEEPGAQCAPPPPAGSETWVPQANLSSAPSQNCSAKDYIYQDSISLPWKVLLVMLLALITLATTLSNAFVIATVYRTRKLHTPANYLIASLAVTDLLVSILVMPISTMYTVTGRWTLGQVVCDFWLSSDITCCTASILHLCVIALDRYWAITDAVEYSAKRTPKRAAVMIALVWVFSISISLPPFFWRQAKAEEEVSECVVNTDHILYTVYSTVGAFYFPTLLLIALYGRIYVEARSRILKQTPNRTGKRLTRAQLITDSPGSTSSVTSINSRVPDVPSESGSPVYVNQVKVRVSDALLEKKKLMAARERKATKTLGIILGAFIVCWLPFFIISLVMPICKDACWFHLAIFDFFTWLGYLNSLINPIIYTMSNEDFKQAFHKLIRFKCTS

Mus musculus [7] = test: Protection against cardiac ischemia/reperfusion induced C57BL/6J mouse injury model assessed as reduction in infarct area by measuring AAR/TTA ratio at 2 mg/kg, sc prior to 0.5 hrs of myocardial ischemia and 48 h of reperfusion (Rvb= […]); type: functional; design: scale not given: the % may be the effect or the level left; details: time 48.5 hrs
[8] = Half life in Wistar rat at 1 mg/kg, ip and measured upto 24 hrs; type: ADME, organism-based; details: in vivo
Mus musculus [9] = test: Anti-asthmatic activity against OVA/Aspergillus-sensitized protease-mediated C57BL/6J mouse model allergic asthma assessed as reduction in macrophages in BAL fluid at 10 mg/kg,ip followed by 0.5 hrs OVA challenge and measured after 48 hrs; type: functional, organism-based; details: time 48.5 hrs
Cytochrome P450 3A4 = Cytochrome P450 3A4 (Homo sapiens, UniProt P08684); test: Inhibition of CYP3A4 (unknown origin); type: ADME
Sequence of Cytochrome P450 3A4 (P08684 whole entry): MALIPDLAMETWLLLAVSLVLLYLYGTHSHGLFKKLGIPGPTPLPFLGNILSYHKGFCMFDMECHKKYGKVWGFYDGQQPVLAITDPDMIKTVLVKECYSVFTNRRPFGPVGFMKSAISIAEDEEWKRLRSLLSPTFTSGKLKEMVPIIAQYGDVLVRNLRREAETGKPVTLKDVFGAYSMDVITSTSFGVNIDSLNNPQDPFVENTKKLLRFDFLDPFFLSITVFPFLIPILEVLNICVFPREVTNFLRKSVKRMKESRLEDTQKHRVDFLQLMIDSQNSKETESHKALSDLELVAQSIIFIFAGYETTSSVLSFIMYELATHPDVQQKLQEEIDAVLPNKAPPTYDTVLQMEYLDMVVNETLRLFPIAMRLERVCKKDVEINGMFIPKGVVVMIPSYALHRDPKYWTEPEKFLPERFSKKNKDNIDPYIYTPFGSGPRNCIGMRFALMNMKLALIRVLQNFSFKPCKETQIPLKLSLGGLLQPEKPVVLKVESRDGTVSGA

[10] = Stability in simulated gastric fluid assessed as parent compound remaining after 120 mins; type: ADME; details: simulated gi fluid, 2 h
Procedure, shortened: (§2)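 Incubation in simulated gastric or intestinal fluid; percent parent remaining read at 120 min.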

[11] = Stability in mouse plasma assessed as parent compound remaining at 1 uM and measured at 120 mins by LC-MS/MS analysis; type: ADME, cell-free; details: 2 h
Procedure, shortened: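 Plasma from human, rat and mouse; percent parent remaining at 120 min.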

[12] = Solubility of compound in pH 7.4 incubated for 20 hrs by pION method; type: physicochemical; details: buffer, pH 7.4, 20 h
Procedure, shortened: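 pION method: 5 mM DMSO stocks diluted 1:100 into pION buffer at pH 4.0 or 7.4, incubated 20 h. Undissolved material removed by centrifugation at 14,000 rpm for 20 min, then supernatant mixed 1:1 with n-propanol. […] Mean ± SD reported.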

Mus musculus [13] = test: Antiallodynic activity in CCI surgery neuropathic pain Hsd:ICR mouse model assessed as reversal of mechano-allodynia by measuring paw withdrawal threshold at 10 micromol/kg,ip and measured upto 5 days by von frey test; type: functional, organism-based; details: dose 10.0 µmol/kg, time <= 5.0 day
Procedure, shortened: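 CCI neuropathic pain in adult male Hsd:ICR (CD-1) mice (20–30 g). Single i.p. injection on day 7 after sciatic nerve constriction, at peak pain. Vehicle 10% (Kolliphor HS 15:DMSO 5:95) in saline, 0.2 mL. Paw withdrawal threshold by von Frey filaments on ipsilateral and contralateral hindpaws. Mean ± SD; two-way ANOVA with Dunnett's test versus day 0 and day 7.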

[14] = Half life in Wistar rat at 3 mg/kg, ip and measured upto 24 hrs; type: ADME, organism-based; details: in vivo
[15] = Cmax in Wistar rat plasma at 10 mg/kg, ip and measured upto 24 hrs; type: ADME, organism-based; design: time < 24 hrs, dose 10 mg/kg, route ip
[16] = Lipophilicity, log D of compound at pH 7.4 incubated for 20 hrs by HPLC analysis; type: physicochemical; details: buffer
[17] = Acute toxicity in Wistar rat assessed as morbidity at 1 to 10 mg/kg, ip and measured upto 24 hrs; type: organism-based; details: in vivo, dose 1-10 mg/kg; procedure, shortened: as §1
[18] = Half life in Wistar rat at 0.5 mg/kg, iv and measured upto 24 hrs; type: ADME, organism-based; details: in vivo
[19] = Half life in Wistar rat at 10 mg/kg, ip and measured upto 24 hrs; type: ADME, organism-based; details: in vivo
P2Y purinoceptor 14 = target: T1, P2Y purinoceptor 14 (Homo sapiens, UniProt Q15391); test: Displacement of fluorescent tracer 4-(4-(1-(4-(1-(6-(3-carboxylato-4-(3-iminio-3H-xanthen-9-yl)benzamido)hexyl)-4,5-dihydro-1H-pyrrol-3-yl)butyl)piperidin-1-ium-4-yl)phenyl)-7-(4-(trifluoromethyl)phenyl)-2-naphthoate from human P2Y14R stably expressed in CHO cells assessed as inhibition constant by flow cytometry; type: cell-based
T1 sequence (Q15391 whole entry): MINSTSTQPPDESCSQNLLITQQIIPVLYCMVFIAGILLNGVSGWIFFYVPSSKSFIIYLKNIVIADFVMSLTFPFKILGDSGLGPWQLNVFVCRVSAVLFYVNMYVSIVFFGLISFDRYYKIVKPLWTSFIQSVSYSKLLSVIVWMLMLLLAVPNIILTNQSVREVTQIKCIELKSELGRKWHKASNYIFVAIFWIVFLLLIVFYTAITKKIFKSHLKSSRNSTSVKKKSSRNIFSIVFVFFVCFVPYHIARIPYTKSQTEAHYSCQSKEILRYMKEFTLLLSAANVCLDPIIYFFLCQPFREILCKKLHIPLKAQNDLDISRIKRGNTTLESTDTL
Procedure, shortened: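 Whole-cell competitive binding: CHO cells expressing hP2Y14R (or HEK-293 cells expressing mP2Y14R) incubated with AlexaFluor488-labelled antagonist tracer at 20 nM.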

Mus musculus [20] = test: Anti-asthmatic activity against OVA/Aspergillus-sensitized protease-mediated C57BL/6J mouse model allergic asthma assessed as reduction in neutrophils in BAL fluid at 10 mg/kg,ip followed by 0.5 hrs OVA challenge and measured after 48 hrs; type: functional, organism-based; details: time 48.5 hrs
[21] = Acute toxicity in Wistar rat assessed as mortality at 1 to 10 mg/kg, ip and measured upto 24 hrs; type: organism-based; details: in vivo, dose 1-10 mg/kg; procedure, shortened: as §1
[22] = Intraperitoneal bioavailability in Wistar rat at 3 mg/kg and measured upto 24 hrs; details: in vivo, ip
[23] = Stability in simulated intestinal fluid assessed as parent compound remaining after 120 mins; type: ADME; details: simulated gi fluid, 2 h; procedure, shortened: as §2

## O=C(O)c1cc(-c2ccc([C@]3(O)[C@@H]4CNC[C@H]3C4)cc2)c2ccc(-c3ccc(C(F)(F)F)cc3)cc2c1
[1]
  Cmax: 500 nM
[2]
  Cmax: 1300 nM
[3]
  t1/2: > 6.67 h
[4]
  PPB: 99.86%
[5]
  Activity: Non-Toxic
[6]
  Ki: 6 µM
Mus musculus [7]
  Activity: 33.7%
[8]
  t1/2: 3.01 h
Mus musculus [9]
  Activity: inactive
Cytochrome P450 3A4
  IC50: > 30 µM
[10]
  Stability: 69.8%
[11]
  Stability: 100%
[12]
  solubility: 1.4 µg/mL (≈ 2.78 µM)
Mus musculus [13]
  Activity: Active
[14]
  t1/2: 4.32 h
[15]
  Cmax: 4000 nM
[16]
  logD at 20 h: 1.2
[17]
  Activity: Non-Toxic
[18]
  t1/2: 2.36 h
[19]
  t1/2: 4.15 h
P2Y purinoceptor 14
  Ki: 0.00344 µM
Mus musculus [20]
  Activity: inactive
[21]
  Activity: Non-Toxic
[22]
  bioavailability: 114%
[23]
  Stability: 93.3%
